Test results taken from the RNAGym collection of RNA variant scans (doi:10.1126/science.aae0568).
Variants at the floor of the assay were thinned out.

B1: tRNA (parent)
chain: GUUCCGUUGGCGUAAUGGUAACGCGUCUCCCUCCUAAGGAGAAGACUGCGGGUUCGAGUCCCGUACGGAACG

Variants of: B1
Test: yeast fitness relative to wild type (ratio to wild type); higher = fitter; tRNA-Arg(CCU), competitive growth, 37 C, YPD
Outline: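 Changes in genotype frequencies gave Darwinian fitness relative to wild type. Frequencies were read by 100-nucleotide paired-end sequencing of gene amplicons before and after pooled Saccharomyces cerevisiae strains, carrying tRNA-Arg(CCU) gene variants at the native locus, were competed in YPD at 37°C for 24 hours in six replicates. A genotype was kept only with ≥ 100 starting reads, and estimates < 0.5 were set to 0.5.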
With A14G G63A the yeast fitness was 0.756. For A14U A43G U59G C62G G63A, the yeast fitness was 0.558. With A14G G23A U47C the yeast fitness was at most 0.5. Variant A14G U35G A37U has a yeast fitness of at most 0.5. Work on A14U G23C A70C yielded a yeast fitness of 0.586. A14U C46A G51C A57U U64G showed a yeast fitness of 0.584. A14G U16A C33A U59C gave a yeast fitness of at most 0.5. A14U C29U C30A A45C gave a yeast fitness of at most 0.5. A14U C34A C46U showed a yeast fitness of at most 0.5. A14G U26G G39A gave a yeast fitness of at most 0.5. A14U A45U G58C gave a yeast fitness of at most 0.5. A14U U16A C31G U47C G68C showed a yeast fitness of at most 0.5. A14U A45C C46U C49G G63A A70U showed a yeast fitness of 0.661. Variant A14U G67A has a yeast fitness of 0.733. Work on A14U G17C C24A C30G A57G yielded a yeast fitness of at most 0.5. In the case of A14U U19A C31U, the yeast fitness is reported as at most 0.5. With A14G G51A U54C the yeast fitness was at most 0.5. In the case of A14U A69U, the yeast fitness is reported as 0.702. With A14U C30U G58C C60A the yeast fitness was at most 0.5. With A14U U19A C24G U54A the yeast fitness was at most 0.5. For A14U G17A G23C C29U C34G A45C U54G G56A, the yeast fitness was at most 0.5. With A14G C31A C34G A43C the yeast fitness was at most 0.5. For A14U A15G C33U A42C, the yeast fitness was at most 0.5. In the case of A14U G39C, the yeast fitness is reported as 0.507. A14U A43U showed a yeast fitness of 0.721. In the case of A14U C27G G52A C60U, the yeast fitness is reported as at most 0.5. Variant A14G U19G G48C has a yeast fitness of 0.736. Variant A14U C46A C66U has a yeast fitness of at most 0.5. In the case of A14U A15C, the yeast fitness is reported as 0.681. A14U A15G gave a yeast fitness of 0.725. For A14U U26A C66A, the yeast fitness was at most 0.5. A14U A15G C24U C31U C61U gave a yeast fitness of at most 0.5. A14U C46A showed a yeast fitness of 0.599. In the case of A14U C46U, the yeast fitness is reported as 0.664. With A14U C24G U26G the yeast fitness was at most 0.5. In the case of A14U A42C, the yeast fitness is reported as 0.639. For A14U U19C A65U, the yeast fitness was at most 0.5. With A14U A40C C62A C66U the yeast fitness was 0.603. In the case of A14U U19A A36C G58C A69U, the yeast fitness is reported as 0.555. In the case of A14G G38A A40C G50A U54A, the yeast fitness is reported as 0.523. A14G G41A U47A C62A showed a yeast fitness of at most 0.5. A14G G48A C66U showed a yeast fitness of 0.645. A14U A20C U59A C66A gave a yeast fitness of at most 0.5. A14U G41C U59A C61A C66U G68C showed a yeast fitness of at most 0.5. Variant A14G C31G A57C A65C has a yeast fitness of at most 0.5. A14U A36U A45G gave a yeast fitness of at most 0.5. In the case of A14U G17C U53G, the yeast fitness is reported as 0.603. Variant A14G G17C A36C G48A C49G G51A has a yeast fitness of at most 0.5. With A14U G44C G52A U59C U64G the yeast fitness was 0.646. Work on A14U C22G A70U yielded a yeast fitness of 0.576. With A14G C30U C46A the yeast fitness was 0.763. Work on A14U G58A C61U yielded a yeast fitness of 0.509. Variant A14G G38A C60U G67C has a yeast fitness of at most 0.5. With A14U G25A C62A G63A A70G the yeast fitness was at most 0.5. Work on A14G G25A G44C yielded a yeast fitness of 0.782. In the case of A14U A20C U59C, the yeast fitness is reported as at most 0.5. With A14G C29G A42C the yeast fitness was at most 0.5. With A14U A57U C60A the yeast fitness was at most 0.5. Variant A14U G17A G23C C29U C34G A43G A45C U54G has a yeast fitness of at most 0.5. In the case of A14G G23A C60A, the yeast fitness is reported as at most 0.5. In the case of A14G G51A, the yeast fitness is reported as 0.657. In the case of A14U G18C A69U, the yeast fitness is reported as at most 0.5. In the case of A14G U28G G41C G48A U64C, the yeast fitness is reported as at most 0.5. With A14G G23C C55U C61U A65U the yeast fitness was 0.558. Variant A14U G17A C22U C33G G67U has a yeast fitness of 0.613. A14U C34G A43C A70U showed a yeast fitness of at most 0.5. A14G C30A showed a yeast fitness of 0.861. With A14G C30G the yeast fitness was 0.591. For A14U G23A U32C, the yeast fitness was at most 0.5. In the case of A14G C30U C46U G50A A69G, the yeast fitness is reported as 0.704. Variant A14U A20G C24A C31U A37U G48A A69C has a yeast fitness of at most 0.5. For A14G G41C C55A, the yeast fitness was at most 0.5. A14U C27U C55G G68A showed a yeast fitness of at most 0.5. For A14G U47C A69C, the yeast fitness was 0.706. With A14U A43U C55G the yeast fitness was 0.511. A14G G23A A70C showed a yeast fitness of at most 0.5. A14U C29U U32G A57U gave a yeast fitness of at most 0.5. A14G G17A G23A U28G gave a yeast fitness of at most 0.5. For A14G C29G C46U A57G C61U, the yeast fitness was at most 0.5. A14U A21U C29G C46U showed a yeast fitness of at most 0.5. A14U C24G showed a yeast fitness of 0.657. A14G C62G gave a yeast fitness of 0.688. In the case of A14U U28A G56C G67U, the yeast fitness is reported as at most 0.5. Work on A14U A21G G25A C34G A57U A69U yielded a yeast fitness of at most 0.5. Variant A14U C29G A57G U59G C62G C66U has a yeast fitness of at most 0.5. With A14U A70G the yeast fitness was 0.734. A14U C27A C33U U47C C49U G51A showed a yeast fitness of at most 0.5. Variant A14G G23A U54G has a yeast fitness of at most 0.5. For A14G C30U A45U, the yeast fitness was 0.675. A14U A43U A45G U53C gave a yeast fitness of at most 0.5. With A14U G44A G58C the yeast fitness was at most 0.5. In the case of A14G C34U, the yeast fitness is reported as 0.62. Variant A14G U28C U32C C33U G56A has a yeast fitness of at most 0.5. For A14G C55G, the yeast fitness was 0.583. A14G G18A gave a yeast fitness of 0.63. A14G G39A A43U gave a yeast fitness of 0.643. In the case of A14U G18C C34U, the yeast fitness is reported as at most 0.5. A14U C24G G41A G44A U53A G63A C66U gave a yeast fitness of at most 0.5. Work on A14G G39A G51C yielded a yeast fitness of at most 0.5. For A14U G17A C31U C61A G68C, the yeast fitness was at most 0.5. A14U U19G C30G showed a yeast fitness of at most 0.5. Variant A14U C30A A65C has a yeast fitness of at most 0.5. Variant A14U C27U C66G has a yeast fitness of at most 0.5. A14U C34G showed a yeast fitness of at most 0.5. Work on A14U C30U C60A C66U yielded a yeast fitness of 0.618. A14U G18C C29U A37U gave a yeast fitness of at most 0.5. Variant A14G U35C A57G has a yeast fitness of at most 0.5. A14U G17C C24A C30G gave a yeast fitness of 0.524. With A14U C22U A45U the yeast fitness was at most 0.5. A14U C29U A37U G50A showed a yeast fitness of at most 0.5. A14G C30A C34A A43C C62U gave a yeast fitness of at most 0.5. A14U A21C U54G showed a yeast fitness of at most 0.5. In the case of A14U C31U G51A G63C, the yeast fitness is reported as at most 0.5. A14G G25C C31A gave a yeast fitness of at most 0.5. In the case of A14G C34G A65U C66A, the yeast fitness is reported as at most 0.5. Work on A14G C31U C33U A45C G48A yielded a yeast fitness of 0.626. Work on A14U A20U G67A yielded a yeast fitness of 0.544. For A14U C49A, the yeast fitness was 0.543. Work on A14U G41A yielded a yeast fitness of 0.674. Variant A14G C34G A45U has a yeast fitness of at most 0.5. A14U A20G C30G A42C showed a yeast fitness of at most 0.5. With A14G C31U A42G C62U A69C the yeast fitness was at most 0.5. With A14U A36G U53A the yeast fitness was at most 0.5. Variant A14G U28C G67U A69C has a yeast fitness of at most 0.5. In the case of A14G G52C C66G, the yeast fitness is reported as 0.619. Work on A14U U28A C46G yielded a yeast fitness of at most 0.5. In the case of A14U A37U A45U, the yeast fitness is reported as at most 0.5. Work on A14G G68A yielded a yeast fitness of 0.653. In the case of A14U A15G G18A, the yeast fitness is reported as at most 0.5. For A14G U19C G67A, the yeast fitness was 0.76. With A14U A45U G68C the yeast fitness was at most 0.5. Work on A14G C66A yielded a yeast fitness of 0.656. Variant A14G C66U has a yeast fitness of 0.891. Work on A14U C22G A42U yielded a yeast fitness of at most 0.5. With A14G G41A A69C the yeast fitness was at most 0.5. A14G G41A G44C C49U showed a yeast fitness of at most 0.5. In the case of A14U A20C G23A C46A U64C, the yeast fitness is reported as at most 0.5. In the case of A14G U26A, the yeast fitness is reported as 0.989. In the case of A14G C31U C34U G38A C46U, the yeast fitness is reported as at most 0.5. In the case of A14G G25A C30A A70C, the yeast fitness is reported as at most 0.5. A14G C34G G63C G67C gave a yeast fitness of at most 0.5. Work on A14G U32G C60U C62U yielded a yeast fitness of 0.539. With A14U A37U A65G the yeast fitness was at most 0.5. In the case of A14G C31G, the yeast fitness is reported as 0.945. A14U G39C C55G C62A gave a yeast fitness of at most 0.5. A14U C27G showed a yeast fitness of 0.611. For A14U G17A C22U C62A, the yeast fitness was at most 0.5. Work on A14U C29U yielded a yeast fitness of 0.64. With A14U C29G the yeast fitness was 0.692. Variant A14G G18A C22G has a yeast fitness of at most 0.5. For A14G G18C A21U C29G G67A, the yeast fitness was at most 0.5. For A14G U26A C27G C62A, the yeast fitness was 0.571. A14U A20U C49U gave a yeast fitness of at most 0.5. With A14U A37U the yeast fitness was at most 0.5. With A14U A36U C62G the yeast fitness was at most 0.5. Variant A14U G50C U53A A57U A65U has a yeast fitness of 0.687. For A14G U19C G38C G44C C46A, the yeast fitness was 0.704. Variant A14G U32G U35G A36C C61G A70G has a yeast fitness of at most 0.5. A14U A21U C22U gave a yeast fitness of 0.527. With A14G G23A C49A the yeast fitness was at most 0.5. With A14U C29U A37U C66U the yeast fitness was at most 0.5. Variant A14U A45C A69U has a yeast fitness of 0.592. A14U U16C A21G C24U C46G C62U gave a yeast fitness of at most 0.5. In the case of A14U U19A, the yeast fitness is reported as 0.709. For A14G C49A, the yeast fitness was 0.694. In the case of A14G G56C, the yeast fitness is reported as 0.611. Variant A14U C34G A37C G50U C62U has a yeast fitness of at most 0.5.
